Tested on: U2OS
Test: Multiplex assay against U2OS
Format: toxicity, cell-based
Conditions: human
Summary of the method: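 Four dyes were applied at seeding to live cells: Hoechst33342, BioTracker Green Microtubule Cytoskeleton Dye, MitoTracker Red and Annexin V Alexa Fluor 680. Imaging after compound addition used a CQ1 microscope at 37°C and 5% CO2. CellPathfinder machine-learning gating then sorted cells into Hoechst high-intensity objects or normal cells, normal cells into healthy, pyknosed or fragmented nuclei, and pyknosed cells into mitotic or apoptotic, with tubulin, mitochondrial-mass and membrane-permeability phenotypes given as per cents of healthy-nucleus cells.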

[1] = 12 h, 1 µM, compound concentration 1 uM, replicate 1
[2] = 12 h, 1 µM, compound concentration 1 uM, replicate 2
[3] = 12 h, 10 µM, compound concentration 10 uM, replicate 1
[4] = 12 h, 10 µM, compound concentration 10 uM, replicate 2
[5] = 24 h, 1 µM, compound concentration 1 uM, replicate 1
[6] = 24 h, 1 µM, compound concentration 1 uM, replicate 2
[7] = 24 h, 10 µM, compound concentration 10 uM, replicate 1
[8] = 24 h, 10 µM, compound concentration 10 uM, replicate 2

CN1CCN(C(=O)C(C)(C)c2ccc(C(=O)Nc3cn4cc(-c5cc(C(C)(C)C)cc(C(C)(C)C)c5)ccc4n3)cc2)CC1 [T3-CLK-N]
Population Apoptotic (%) [1]: 25% | Population Fragmented Nuclei (%) [1]: 8% | Population Healthy Nuclei (%) [1]: 81% | Population Hoechst High Intensity Objects (%) [1]: 8% | Population Membrane Permeable-Phenotype (%) [1]: 18% | Population Mitochondria Different-Phenotype (%) [1]: 20% | Population Mitotic Cells (%) [1]: 75% | Population Normal (%) [1]: 91% | Population Pyknosed Nuclei (%) [1]: 9% | Population Tubulin-Different-Phenotype (%) [1]: 18% | Total Cell Count [1]: 162 | Population Apoptotic (%) [2]: 28% | Population Fragmented Nuclei (%) [2]: 6% | Population Healthy Nuclei (%) [2]: 86% | Population Hoechst High Intensity Objects (%) [2]: 11% | Population Membrane Permeable-Phenotype (%) [2]: 14% | Population Mitochondria Different-Phenotype (%) [2]: 29% | Population Mitotic Cells (%) [2]: 71% | Population Normal (%) [2]: 88% | Population Pyknosed Nuclei (%) [2]: 6% | Population Tubulin-Different-Phenotype (%) [2]: 14% | Total Cell Count [2]: 72 | Population Apoptotic (%) [3]: 27% | Population Fragmented Nuclei (%) [3]: 5% | Population Healthy Nuclei (%) [3]: 87% | Population Hoechst High Intensity Objects (%) [3]: 3% | Population Membrane Permeable-Phenotype (%) [3]: 58% | Population Mitochondria Different-Phenotype (%) [3]: 20% | Population Mitotic Cells (%) [3]: 72% | Population Normal (%) [3]: 96% | Population Pyknosed Nuclei (%) [3]: 6% | Population Tubulin-Different-Phenotype (%) [3]: 34% | Total Cell Count [3]: 177 | Population Apoptotic (%) [4]: 50% | Population Fragmented Nuclei (%) [4]: 16% | Population Healthy Nuclei (%) [4]: 80% | Population Hoechst High Intensity Objects (%) [4]: 15% | Population Membrane Permeable-Phenotype (%) [4]: 56% | Population Mitochondria Different-Phenotype (%) [4]: 38% | Population Mitotic Cells (%) [4]: 50% | Population Normal (%) [4]: 84% | Population Pyknosed Nuclei (%) [4]: 3% | Population Tubulin-Different-Phenotype (%) [4]: 31% | Total Cell Count [4]: 120 | Population Apoptotic (%) [5]: 23% | Population Fragmented Nuclei (%) [5]: 9% | Population Healthy Nuclei (%) [5]: 80% | Population Hoechst High Intensity Objects (%) [5]: 9% | Population Membrane Permeable-Phenotype (%) [5]: 8% | Population Mitochondria Different-Phenotype (%) [5]: 14% | Population Mitotic Cells (%) [5]: 76% | Population Normal (%) [5]: 90% | Population Pyknosed Nuclei (%) [5]: 10% | Population Tubulin-Different-Phenotype (%) [5]: 15% | Total Cell Count [5]: 175 | Population Apoptotic (%) [6]: 33% | Population Fragmented Nuclei (%) [6]: 6% | Population Healthy Nuclei (%) [6]: 89% | Population Hoechst High Intensity Objects (%) [6]: 8% | Population Membrane Permeable-Phenotype (%) [6]: 13% | Population Mitochondria Different-Phenotype (%) [6]: 24% | Population Mitotic Cells (%) [6]: 66% | Population Normal (%) [6]: 91% | Population Pyknosed Nuclei (%) [6]: 4% | Population Tubulin-Different-Phenotype (%) [6]: 16% | Total Cell Count [6]: 97 | Population Apoptotic (%) [7]: 54% | Population Fragmented Nuclei (%) [7]: 9% | Population Healthy Nuclei (%) [7]: 83% | Population Hoechst High Intensity Objects (%) [7]: 2% | Population Membrane Permeable-Phenotype (%) [7]: 53% | Population Mitochondria Different-Phenotype (%) [7]: 27% | Population Mitotic Cells (%) [7]: 45% | Population Normal (%) [7]: 97% | Population Pyknosed Nuclei (%) [7]: 6% | Population Tubulin-Different-Phenotype (%) [7]: 39% | Total Cell Count [7]: 230 | Population Apoptotic (%) [8]: 50% | Population Fragmented Nuclei (%) [8]: 17% | Population Healthy Nuclei (%) [8]: 71% | Population Hoechst High Intensity Objects (%) [8]: 14% | Population Membrane Permeable-Phenotype (%) [8]: 48% | Population Mitochondria Different-Phenotype (%) [8]: 56% | Population Mitotic Cells (%) [8]: 50% | Population Normal (%) [8]: 85% | Population Pyknosed Nuclei (%) [8]: 10% | Population Tubulin-Different-Phenotype (%) [8]: 43% | Total Cell Count [8]: 144
